This is an account of results in ChEMBL document CHEMBL3400126, “Benzo-fused lactams from a diversity-oriented synthesis (DOS) library as inhibitors of scavenger receptor BI (SR-BI)-mediated lipid uptake” (Bioorg Med Chem Lett, 2015).

For data set [1], the target named is T1, Scavenger receptor class B member 1 (Mus musculus, UniProt Q61009).
T1 sequence (Q61009 whole entry): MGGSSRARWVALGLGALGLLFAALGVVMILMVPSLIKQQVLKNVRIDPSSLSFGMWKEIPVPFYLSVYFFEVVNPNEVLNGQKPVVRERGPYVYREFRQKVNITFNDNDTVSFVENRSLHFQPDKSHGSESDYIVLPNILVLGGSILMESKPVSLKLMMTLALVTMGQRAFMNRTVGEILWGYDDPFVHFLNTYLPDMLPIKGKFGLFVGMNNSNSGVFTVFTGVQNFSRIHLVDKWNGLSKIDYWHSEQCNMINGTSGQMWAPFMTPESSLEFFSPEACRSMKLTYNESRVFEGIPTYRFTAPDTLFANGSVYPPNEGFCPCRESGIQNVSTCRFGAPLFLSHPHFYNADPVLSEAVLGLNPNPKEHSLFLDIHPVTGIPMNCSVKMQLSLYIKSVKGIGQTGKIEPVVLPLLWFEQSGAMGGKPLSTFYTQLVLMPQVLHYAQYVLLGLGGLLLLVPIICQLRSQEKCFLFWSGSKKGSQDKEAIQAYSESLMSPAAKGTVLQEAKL
As to the kind of experiment: Inhibition of mouse SR-B1 overexpressed in CHO cells assessed as inhibition of transfer of the fluorescent lipid DiI from HDL particles to cells after 3 hrs. The data set is classed as cell-based. Summed up: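 Primary assay: uptake of fluorescent lipid DiI from DiI-labeled HDL particles into IdlA[mSR-BI] cells, i.e. CHO cells overexpressing mouse SR-BI. Read-out is cell-associated DiI fluorescence. Compounds that quenched DiI-HDL fluorescence in a dose-dependent manner were excluded by counterscreen. 1 μM BLT-1 served as positive control.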

Data set [2] relates to CHO. As to the kind of experiment: Cytotoxicity against CHO cells after 24 hrs by CellTiterGlo assay. It counts as cell-based, Cricetulus griseus. The note with it: chinese hamster. The essentials:
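IdlA[mSR-BI] cells (CHO overexpressing mouse SR-BI) incubated with compound for 24 h; cellular ATP levels read by CellTiter-Glo luminescence.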
A general note: ATP-based viability assays read luminescence as a measure of living cells.

`CC(C)NC(=O)Nc1ccc2c(c1)C(=O)N(C(C)C)C[C@@H](C)[C@H](CN(C)S(=O)(=O)c1ccc(Cl)cc1)O2`: in data set [1], the IC50 was found to be 9.9 µM. Also, in data set [2], the Activity entry was “Non-toxic”.

`Cc1noc(C)c1NC(=O)Nc1ccc2c(c1)C(=O)N([C@H](C)CO)C[C@@H](C)[C@H](CN(C)S(=O)(=O)c1ccc(Cl)cc1)O2`: the IC50 in data set [1] came to 7.1 µM. Also, the Activity result in data set [2] is given as “Non-toxic”.

As to `C[C@@H]1CN([C@H](C)CN(C)C)C(=O)c2cc(NC(=O)Cc3cn(C)c4ccccc34)ccc2O[C@H]1CN(C)S(=O)(=O)c1ccc(Cl)cc1`, the IC50 in data set [1] was above 25 µM. In data set [2], the Activity entry is given as “Non-toxic”.

For `C[C@@H]1CN([C@H](C)CO)C(=O)c2cc(N(C)C)ccc2O[C@H]1CN(C)S(=O)(=O)c1ccc(Cl)cc1`, the IC50 in data set [1] came to 0.63 µM. Further, the Activity result in data set [2] was “Non-toxic”.

`C[C@@H]1CN([C@H](C)CO)C(=O)c2cc(NC(=O)C3CCCCC3)ccc2O[C@H]1CN(C)C(=O)c1ccc(Cl)cc1`: in data set [1], the IC50 was above 25 µM. The Activity entry in data set [2] was “Non-toxic”.

For `C[C@@H]1CN([C@H](C)CO)C(=O)c2cc(NS(C)(=O)=O)ccc2O[C@H]1CN(C)S(=O)(=O)c1ccc(Cl)cc1`, the half-inhibitory concentration (IC50) in data set [1] is 1.6 µM. Besides, the Activity result in data set [2] was “Non-toxic”.

In the case of `C[C@@H]1CN([C@H](C)CO)C(=O)c2cc(NC(=O)CCN3CCOCC3)ccc2O[C@H]1CN(C)S(=O)(=O)c1ccc(Cl)cc1`, the IC50 in data set [1] amounted to 5 µM. In addition, the Activity result in data set [2] is reported as “Non-toxic”.

For the compound `C[C@@H]1CN([C@H](C)CO)C(=O)c2cc(NC(=O)Cc3cn(C)c4ccccc34)ccc2O[C@H]1CN(C)Cc1ccc(Cl)c(Cl)c1`, in data set [1], the IC50 was above 25 µM. In data set [2], the Activity result is “Non-toxic”.

Take `C[C@@H]1CN([C@H](C)CO)C(=O)c2cc(NC(=O)Cc3cn(C)c4ccccc34)ccc2O[C@H]1CN(C)S(=O)(=O)c1cccs1`: the IC50 in data set [1] worked out at 2.4 µM. In addition, the Activity entry in data set [2] is reported as “Non-toxic”.

With `COc1ccc(NC(=O)Nc2ccc3c(c2)C(=O)N([C@H](C)CO)C[C@@H](C)[C@H](CN(C)S(=O)(=O)c2ccc(Cl)cc2)O3)cc1`, the IC50 in data set [1] is 0.3 µM. The Activity result in data set [2] is reported as “Non-toxic”.

Take `C[C@@H]1CN([C@H](C)CO)C(=O)c2cc(NC(=O)Cn3cnnn3)ccc2O[C@H]1CN(C)S(=O)(=O)c1ccc(Cl)cc1`: the IC50 in data set [1] turned out to be 10 µM. In addition, the Activity result in data set [2] was “Non-toxic”.

Regarding `C[C@@H]1CN([C@H](C)CO)C(=O)c2cc(NC(=O)Cc3cn(C)c4ccccc34)ccc2O[C@H]1CN(C)C(=O)Nc1ccccc1`, the 50% inhibitory concentration (IC50) in data set [1] amounted to 4.9 µM. In addition, in data set [2], the Activity result is “Non-toxic”.

Turning to `C[C@@H]1CN([C@H](C)CO)C(=O)c2cc(NC(=O)Cc3cn(C)c4ccccc34)ccc2O[C@H]1CN(C)Cc1ccc2c(c1)OCO2`, in data set [1], the IC50 was determined as 0.89 µM. Besides, in data set [2], the Activity result is “Non-toxic”.

As for `CNC[C@@H]1Oc2ccc(NC(=O)Cc3cn(C)c4ccccc34)cc2C(=O)N([C@H](C)CO)C[C@H]1C`, the IC50 in data set [1] is above 25 µM. Further, in data set [2], the Activity result is “Non-toxic”.

Regarding `Cc1noc(C)c1S(=O)(=O)Nc1ccc2c(c1)C(=O)N([C@H](C)CO)C[C@@H](C)[C@H](CN(C)S(=O)(=O)c1ccc(Cl)cc1)O2`, the IC50 in data set [1] was determined as 0.19 µM. Moreover, the Activity entry in data set [2] is given as “Non-toxic”.

In the case of `C[C@@H]1CN([C@H](C)CO)C(=O)c2cc(NC(=O)Cc3cn(C)c4ccccc34)ccc2O[C@H]1CN(C)C`, the 50% inhibitory concentration (IC50) in data set [1] was found to be 18 µM. Further, in data set [2], the Activity result is on record as “Non-toxic”.

On to `C[C@@H]1CN([C@H](C)CO)C(=O)c2cc(NC(=O)NC3CCCCC3)ccc2O[C@H]1CN(C)S(=O)(=O)c1ccc(Cl)cc1`, for which the IC50 in data set [1] was 0.35 µM. The Activity result in data set [2] is given as “Non-toxic”.

In the case of `C[C@@H]1CN([C@H](C)CO)C(=O)c2cc(NC(=O)C3CCCCC3)ccc2O[C@H]1CN(C)S(=O)(=O)c1cccc(Cl)c1`, the Activity result in data set [2] is “Non-toxic”.

As to `C[C@@H]1CN([C@H](C)CO)C(=O)c2cc(NC(=O)Cc3cn(C)c4ccccc34)ccc2O[C@@H]1CN(C)S(=O)(=O)c1ccc(Cl)cc1`, in data set [2], the Activity entry is on record as “Non-toxic”.

As usually defined, the IC50 is the midpoint of a concentration-inhibition curve.
